Sampled rows, rich in hits. Any-hit rate of the full collection: about 3.9%.
NS3 helicase inh: HCV NS3 helicase inhibition; inhibition, % at 10.9 µM; NS3 helicase DNA unwinding, Cy5 molecular beacon fluorescence; AID 1800; 0.56% of 290,000 active;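 active = inhibition above the mean of all tested compounds plus 3 SD, set per campaign, cut at about 35% in these data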
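Compound dosing – single dose, 10.9 µM nominal final, DMSO 0.8% final · System – NS3 helicase fragment of HCV · Buffer or medium – MOPS pH 6.5, MgCl2, DTT, Tween20, BSA · Signal – Cy5 beacon fluorescence read at start and 1 h · Also added – annealed dual-labelled DNA beacon duplex, ATP-started · Schedule – 1 h at 25 °C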
HSP90 inh: inhibitors of HSP90 luciferase refolding in rabbit reticulocyte lysate; luciferase refolding luminescence, 3 h; inhibition, % at 5.6 µM; 0.91% of 290,000 active; AID 1789;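 active = inhibition above the screen-wide mean plus 3 SD, computed separately per campaign, cut at about 16% in these data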;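 also: inhibitors lower the luminescence because luciferase stays unfolded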
HSF-1 act: increases HSF-1 driven luciferase reporter signal. NIH3T3-HGL HSF-1 luciferase reporter, MG132, 8 h; 100% = twice DMSO control signal. activation, % at 9 µM. 1.7% of 300,000 active. AID 504408;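 active = mean replicate activation of at least 50% with a set share of replicates each reaching 50%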
HCV core dimer: HCV core protein dimerization inhibition. TR-FRET GST/Flag-core106 dimerization, 1536-well. inhibition, % at 5 µM. 0.33% of 300,000 active. AID 1899;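 active = inhibition above the mean of all tested compounds plus 3 SD, set per screening campaign, cut at about 45% in these data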
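Assay system: Tagged HCV core106 pair (GST and Flag) | Buffer or medium: KF-containing HEPES buffer, pH 7.45, DTT, CHAPS, BSA | Also added: Eu donor and XL665 acceptor anti-tag antibodies | Dosing: One concentration, 5 µM, in 0.5% DMSO | Timing: 4 h at 22.5 °C | Technique: TR-FRET 671 and 617 nm emission | Repeats: Singlicate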
FID counter: fluorescent intercalator displacement, NS3 helicase counter-screen; DNA fluorescent intercalator displacement, fluorescence; inhibition, % at 7.9 µM; 0.17% of 290,000 active; AID 1845; in the data active = inhibition above about 37%;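 also: higher means more ethidium bromide displaced from hairpin DNA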
HSF1 inhib: HSF1 inhibition | 0.77% of 300,000 active | NIH3T3-HGL HSE-luciferase, MG132-induced, luminescence 8 h; active compounds read low | activity change, negative = inhibition, % at 7.5 µM (by protocol);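 active = more than half of replicate wells show activity change below -50%, luminescence cut by over half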;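 also: luciferase reports HSF-1 transcriptional activity via heat shock element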
HSP90 confirm: HSP90 inhibition, confirmation assay | shares compounds with HSP90 inh | rabbit reticulocyte lysate, luciferase refolding luminescence, 3 h | inhibition, % at 5.9 µM | 64% of 2,300 active; in the data active = inhibition above about 18%
FLuc counter: firefly luciferase inhibition, HSP90 counter-screen | shares compounds with HSP90 inh | purified native firefly luciferase, luminescence | inhibition, % at 5.9 µM | 48% of 2,300 active;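 active = inhibition above the mean inhibition of all tested sample wells plus 3 SD, cut at about 10% in these data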
Target sequence (P08659 whole entry, looked up): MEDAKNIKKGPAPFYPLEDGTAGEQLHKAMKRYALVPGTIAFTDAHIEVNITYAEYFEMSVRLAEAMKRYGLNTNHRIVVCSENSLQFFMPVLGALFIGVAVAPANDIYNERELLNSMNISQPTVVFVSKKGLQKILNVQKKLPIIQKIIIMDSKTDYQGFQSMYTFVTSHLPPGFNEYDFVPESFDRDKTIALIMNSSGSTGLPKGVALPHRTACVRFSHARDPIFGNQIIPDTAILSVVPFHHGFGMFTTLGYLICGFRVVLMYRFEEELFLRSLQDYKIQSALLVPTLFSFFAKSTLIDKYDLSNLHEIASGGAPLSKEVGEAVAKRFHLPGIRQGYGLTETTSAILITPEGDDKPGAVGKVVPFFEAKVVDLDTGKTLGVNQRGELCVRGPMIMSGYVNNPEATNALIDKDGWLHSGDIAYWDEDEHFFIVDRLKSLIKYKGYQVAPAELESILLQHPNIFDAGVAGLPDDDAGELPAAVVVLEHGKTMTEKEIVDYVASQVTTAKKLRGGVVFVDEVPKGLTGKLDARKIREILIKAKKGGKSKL
Hits are given with their value; 0 = inactive; - = no result given.

SMILES	NS3 helicase inh	HSP90 inh	HSF-1 act	HCV core dimer	FID counter	HSF1 inhib	HSP90 confirm	FLuc counter
O=C(Cn1c(=S)[nH]c2ncccc2c1=O)NCCc1ccccc1	0	0	0	0	0	0	-	-
Cc1cc(CC(C)C)n(-c2nc3ccccc3c(=O)n2OCc2ccccc2)n1	0	17.6	0	0	0	0	0	9.5
CCOC(=O)c1c(C)sc(Sc2ccc(Cl)cc2[N+](=O)[O-])c1OC	0	0	0	0	0	0	-	-
Cc1ccc2nc(-c3ccc(O)c(O)c3)cn2c1	0	30	0	0	0	0	41	9.7
Fc1ccc(-n2nnc(-c3nccs3)n2)cc1	0	20	0	0	0	0	32	25
O=C(c1ccco1)N1CCN(C(=O)c2ccc(COc3ccc4c(c3)CCC4)o2)CC1	0	0	0	0	0	0	-	-
COc1ccc2c(=O)c(Oc3ccc(C(=O)O)cc3)c(C(F)(F)F)oc2c1	0	72	0	0	0	0	0	0
CNc1nc(-c2ccc3c(c2)CCN3C(=O)c2cccc(F)c2)cs1	0	0	0	0	0	0	-	-
O=C(NCCc1ccccc1)c1ccccc1NC(=O)C1CC=CCC1C(=O)O (stereo unspecified)	0	45	0	0	0	0	0	0
Cc1ccc(C(=O)Nc2ccc3c(c2)CCC3)cc1	0	25	0	0	0	0	71	67
Clc1ccc(-n2ncc3c(N4CCCCCC4)ncnc32)cc1	0	63	0	0	0	-89	83	86
Cc1csc(SC(C)C(=O)NCC2CCCCC2)n1 (stereo unspecified)	0	0	0	0	0	0	-	-
N#Cc1ccc(COc2cccc3cccnc23)cc1	0	0	0	0	0	0	-	-
Cc1nn(C(C)(C)C)c(C)c1/C=N/OC(=O)Nc1ccc(Cl)cc1	0	86	0	0	0	-92	86	87
CN(C)C=Nc1ncc2c3ccccc3n(CCN(C)C)c2c1C#N	0	0	0	0	0	0	-	-
CC1(C)C(=O)OC(c2c(F)c(F)c(F)c(F)c2F)C2(CCCCC2)C1=O (stereo unspecified)	0	0	0	0	0	0	-	-
CCn1c(CN(C)c2ccccc2)nc2ccccc21	0	0	0	0	0	0	-	-
CCCC(=O)Nc1ccc(Cl)c(-c2nc3ncccc3o2)c1	0	23	0	0	0	0	0	0
O=C(Nc1nc2cc3c(cc2s1)OCCO3)c1cccs1	0	39	0	0	0	0	62	59
N#C/C(=C\c1cccs1)Sc1nc2ccccc2s1	0	0	0	0	0	0	-	-
Cc1c(S(=O)(=O)Nc2cccc(Cl)c2)c(=O)n(C)c(=O)n1C	0	0	0	0	0	0	-	-
COc1ccc(NCc2nnc(SCC(=O)Nc3cc(C)cc(C)c3)o2)cc1	0	0	0	0	0	0	-	-
CCc1nnc(NC(=O)CSc2nc(C)c3c(c2C#N)CCCC3)s1	0	20.8	0	0	0	0	0	0
CN(C)S(=O)(=O)c1ccc(NC(=O)c2ccncc2)cc1	0	42	0	0	0	0	0	0
O=C(Nc1c2c(nn1-c1ccccc1)CS(=O)C2)c1ccco1 (stereo unspecified)	0	0	0	0	0	0	-	-
SMILES	NS3 helicase inh	HSP90 inh	HSF-1 act	HCV core dimer	FID counter	HSF1 inhib	HSP90 confirm	FLuc counter
CC(=O)c1cn(CC(=O)NCc2ccco2)c2ccccc12	0	0	0	0	0	0	-	-
CC1=CC2=NC(=O)/C(=C\c3cccn3CCOc3cc(C)ccc3C)C(=N)N2O1	0	53	0	0	0	0	0	0
Cc1cc(=O)n(-c2ccc(O)cc2)[nH]1	0	18	0	0	0	0	0	0
CC(C)(C)NC(=O)CN(c1cccc([N+](=O)[O-])c1)S(=O)(=O)c1ccccc1	0	23.3	0	0	0	0	0	0
O=C(NC1CC1)c1ccc(-c2nc3ccccc3s2)s1	0	76.0	0	0	0	0	80.5	77.1
COc1cc(/C=C2\CC(C(C)(C)C)C/C(=C\c3cc(OC)c(OC)c(OC)c3)C2=O)cc(OC)c1OC (stereo unspecified)	0	19	53	0	0	0	20	0
CCn1nc(C)cc1C(=O)NC1CCCc2c1cnn2-c1ccc(C)c(C)c1 (stereo unspecified)	0	0	0	0	0	0	-	-
COc1ccccc1CNCC(O)Cn1c2ccccc2c2ccccc21 (stereo unspecified)	0	0	0	0	0	0	-	-
O=C(O)c1ccc(N/N=C/c2cn(Cc3ccccc3F)c3ccccc23)cc1	0	36	0	0	0	-64	39	32
COc1cc(C=O)ccc1OCCCOc1ccccc1C(=O)O	0	73.6	0	0	0	0	76.4	34.0
CCOC(=O)C1CCN(c2ccc(-c3cccs3)nn2)CC1	0	27.0	0	0	0	0	34.2	38.5
CC(C)CNc1nc(NC(C)(C)C)nc(Oc2ccc(=O)[nH]n2)n1	0	0	0	0	0	0	-	-
O=C(O)c1cccc(COc2ccc3c(c2)CCC3)c1	0	83.4	0	0	0	-78.8	95.1	92.6
COc1ccc(C(=O)Nc2nc3c(s2)Cc2cc(OC)ccc2-3)cc1	0	0	0	0	0	0	-	-
COc1ccccc1C(=O)N(CCC1CCCN1C)c1nc2ccccc2s1 (stereo unspecified)	0	67	0	0	42	-72	70	69
O=C(O)c1ccc(N/N=C/C(Br)=C/c2ccccc2)cc1	0	24	0	0	0	0	50	35
CC(=O)Oc1ccc(C(=O)NCCc2ccccc2)cc1	0	0	0	0	0	0	-	-
CCOc1ccccc1Nc1nc(-c2sc(NC(=O)c3ccc([N+](=O)[O-])cc3)nc2C)cs1	0	79	0	0	0	0	20	0
O=[N+]([O-])c1ccc(-c2ccc(C=Nc3cccc4ccccc34)o2)cc1	0	18	0	0	0	0	0	0
N=c1c(S(=O)(=O)c2ccccc2)cc2c(=O)n3ccccc3nc2n1C1CCCC1	0	0	0	0	0	0	-	-
Cc1[nH]nc2c1C1(CCN(C(=O)OCc3ccccc3)CC1)C(C#N)=C(N)O2	0	24	0	0	0	0	0	0
O=C(NC1CCCN(CCc2ccccc2)C1)c1c(F)cccc1F (stereo unspecified)	0	0	0	0	0	0	-	-
O=C(CCn1c(=S)[nH]c2ccccc2c1=O)NCCc1ccccc1	0	58.9	0	0	0	0	0	0
N#CC1=C(N)Oc2c(ccc3ccccc23)C1c1cccs1 (stereo unspecified)	0	0	0	0	0	0	-	-
Cc1ccc(O)c(CP(=O)(c2ccccc2)c2ccccc2)c1	0	0	0	0	0	0	-	-
SMILES	NS3 helicase inh	HSP90 inh	HSF-1 act	HCV core dimer	FID counter	HSF1 inhib	HSP90 confirm	FLuc counter
Cc1cccc(NC(=O)C(=O)NCCCN2CCOCC2)c1	0	0	0	0	0	0	-	-
CC(C)(C)n1nc2c(c1NC(=O)COc1ccc(F)cc1)CS(=O)(=O)C2	0	0	0	0	0	0	-	-
CCc1cc2c(=O)c(-c3ccc4c(c3)OCCO4)coc2cc1OC(=O)c1ccco1	0	0	0	0	0	0	-	-
CC1CCN(c2ccc(-c3cccc(NC(=O)C(F)(F)F)c3)nn2)CC1	0	18.7	0	0	0	-81.8	56.4	0
Cc1ccccc1Nc1nc(-c2sc(NC(=O)c3ccc([N+](=O)[O-])cc3)nc2C)cs1	0	79	0	0	0	0	53	0
O=C(c1ccc(CSc2nc3ccncc3[nH]2)cc1)N1CCCCCC1	0	26.8	0	0	0	0	50.9	27.1

Bioassay records: PubChem BioAssay, several laboratories
